Assay outcomes deposited in PubChem BioAssay by several laboratories.
In the library only some 3.5% were active in any assay of this set; here they are far more common.
ERa SRC1 inh = ER-alpha (human) coactivator binding inhibition | AID 629 | inhibition, % at 25.6 µM | P03372 | TR-FRET ER-alpha LBD / SRC-1 peptide, estradiol-bound | 86,000 tested, 1.7% active; in the data active = inhibition above about 50%;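 also: 0% = receptor plus peptide control and 100% = peptide only without receptor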
ERa SRC1 pot = enhances coactivator binding to human estrogen receptor alpha. P03372. TR-FRET ERalpha-LBD/SRC-Cy5 coactivator binding, 2 h; 100 = basal binding, no effect. coactivator binding (% of control), % at 25.6 µM. 86,000 tested, 1.3% active; in the data active = activity above about 200%;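 also: binding measured in presence of low estradiol as agonist stimulus; 0% = peptide alone without receptor and 100% = receptor with peptide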
HIV Rev-RRE inh = inhibitors of HIV-1 Rev-RRE RNA interaction; AID 704; Rev peptide-RRE RNA binding, FRET; inhibition, % at 8 µM; 97,000 tested, 0.79% active;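 active = inhibition above the screen-wide mean plus 3 SD, cut at about 35% in these data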;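 also: 0% = median DMSO wells and 100% = median Neomycin B control wells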
Target sequence (P05866 whole entry, looked up): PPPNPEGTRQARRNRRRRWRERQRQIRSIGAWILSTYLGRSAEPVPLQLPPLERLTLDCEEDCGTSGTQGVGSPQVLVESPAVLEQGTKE
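assay system = Cy5-tagged RRE RNA duplex with fluorescein-tagged Rev peptide | incubation = 5 + 15 min at 25 °C | also added = labelled Rev peptide | measure = % inhibition of FRET ratio versus controls | benchmarks = DMSO wells as 0% and neomycin B wells as 100% inhibition | measured by = FRET fluorescence readout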
sEH activator = activators of human soluble epoxide hydrolase; activation, % at 2 µM; purified human sEH enzymatic activity, activator screen; 91,000 tested, 0.04% active; in the data active = activation above about 37%
ERb SRC1 inh = blocks coactivator binding to human estrogen receptor beta; Q92731; inhibition, % at 25.6 µM; 86,000 tested, 1.3% active; TR-FRET ER-beta LBD / SRC1-Cy5 peptide binding; receptor agonist-loaded with 1 µM estradiol;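 active = compounds whose percent inhibition of the receptor-coactivator binding signal exceeds about 50% in the single-dose screen, limit read from the data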;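 also: 0% = receptor plus peptide wells without compound and 100% = peptide-only wells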
Target sequence (Q92731 whole entry, looked up, the tested form may be a part): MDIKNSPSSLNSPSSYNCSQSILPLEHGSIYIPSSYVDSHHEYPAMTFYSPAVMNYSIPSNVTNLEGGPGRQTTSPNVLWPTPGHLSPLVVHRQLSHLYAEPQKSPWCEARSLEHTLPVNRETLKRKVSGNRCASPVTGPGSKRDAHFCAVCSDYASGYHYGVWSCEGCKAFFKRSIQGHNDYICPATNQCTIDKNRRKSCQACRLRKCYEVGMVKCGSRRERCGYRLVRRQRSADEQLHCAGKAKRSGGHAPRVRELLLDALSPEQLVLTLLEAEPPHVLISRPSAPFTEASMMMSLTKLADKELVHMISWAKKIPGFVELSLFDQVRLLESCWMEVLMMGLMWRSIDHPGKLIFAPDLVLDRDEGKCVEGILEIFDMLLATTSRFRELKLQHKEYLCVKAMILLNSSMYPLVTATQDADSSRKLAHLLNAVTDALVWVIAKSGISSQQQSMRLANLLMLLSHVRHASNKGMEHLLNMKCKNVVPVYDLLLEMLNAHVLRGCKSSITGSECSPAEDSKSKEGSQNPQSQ
sEH inhibitor = inhibitors of human soluble epoxide hydrolase | P34913 | recombinant human sEH enzymatic activity assay | inhibition, % at 2 µM | 91,000 tested, 0.34% active | AID 707; in the data active = inhibition above about 80%
Starred values were filed as active, the others as inactive; · = no result given; [ ] = remark or other dose.

SMILES | ERa SRC1 inh | ERa SRC1 pot | HIV Rev-RRE inh | sEH activator | ERb SRC1 inh | sEH inhibitor
Cc1cc2ccccc2n1CCNC(=O)c1ccc(S(=O)(=O)N2CCCCC2)cc1 | 14 | 348*[fluorescence artefact?] | 13 | -1 | 26 | 0
COc1ccc2oc(=O)c(-c3nnc(NCc4ccco4)s3)cc2c1 | 45 | 181 | 43* | 4 | 57*[fluorescence artefact?] | -7
N#Cc1c(Cl)c(Cl)c2nnc(-c3ccc(Br)cc3)n2c1Cl | · | · | 13 | 5 | · | -2
CC1(C)CC(=O)C2=C(C1)Nc1ccccc1N=C2 | -4 | 98 | 45* | 12 | -11 | -14
C=CCNc1sc(C(=O)c2ccccc2)c(N)c1C#N | 97*[fluorescence artefact?] | 98 | 4 | 10 | 12 | -10
Cn1c(SCC(=O)NC(=O)NCc2ccco2)nnc1-c1ccccc1 | 59*[fluorescence artefact?] | 142 | -5 | 5 | 52*[fluorescence artefact?] | -5
Cc1ccccc1NC(=O)Cn1cnc2c1c(=O)n(C)c(=O)n2C | -9 | 97 | 10 | -2 | 62* | 2
CC(C)CN(C(=O)COC(=O)C1c2ccccc2Oc2ccccc21)C1CCS(=O)(=O)C1 (configuration not stated) | -9 | 100 | 4 | 5 | -5 | -6
CCOc1cc(C2C(C#N)=C(N)OC(C)=C2C(C)=O)cc(Br)c1O (configuration not stated) | 46 | 56 | 50* | -4 | 48 | 7
CC(C)(C)c1ccc(OCC(=O)OCCNC(=O)c2cccnc2)cc1 | · | · | 3 | 16 | · | -16
O=c1[nH]c2cc3c(cc2cc1CN(CCc1ccccc1)Cc1nnnn1CC1CCCO1)OCO3 (configuration not stated) | -5 | 102 | 41* | -8 | -6 | 7
CN(C(=O)CN1CCC(NC(=O)C2CCCCC2)CC1)C1CCCCC1 | 2 | 211*[fluorescence artefact?] | -1 | -9 | 3 | 11
COc1cc2c(C#N)c(N3CCOCC3)nc(N)c2c(N)n1 | 1 | 95 | 8 | 9 | 75*[fluorescence artefact?] | -4
O=C(NCc1ccc(Cl)cc1)c1cnn2ccccc12 | 2 | 91 | 0 | · | -1 | ·
O=[N+]([O-])c1cc(/C=N\Nc2nccs2)ccc1O | 100*[fluorescence artefact?] | 2 | -5 | 2 | 100*[fluorescence artefact?] | -1
CC(=O)N1CCN(c2ccc(NC(=O)COc3ccc(Cl)cc3Cl)cc2)CC1 | 0 | 123 | 3 | -90 | -2 | 90*
COCCOC(=O)c1c(C)oc2ccc(OCC=C(C)C)cc12 | · | · | 13 | -9 | · | 9
CCCCCc1nnc(NC(=O)Cc2cccs2)s1 | 94*[fluorescence artefact?] | 20 | -3 | -2 | 82* | 1
O=C(NCc1ccco1)c1cc2ccc(O)cc2oc1=O | 64* | 91 | 9 | 12 | 72* | -14
Cc1cc(C)cc(OC(=O)N2CCOCC2)c1 | -15 | 105 | 1 | -3 | -18 | 5
COC(=O)/C(=C\Nc1ccc(Cl)cc1Cl)NC(=O)c1ccccc1 | 4 | 100 | 6 | 12 | 1 | -10
Cc1ccnc(NC(=O)c2ccccc2NC(=O)C(C)(C)C)c1 | -2 | 106 | 5 | 0 | -1 | 1
CCCCOP(=O)(OCCCC)C1(NS(=O)(=O)c2ccccc2)C=CC(=O)c2ccccc21 (configuration not stated) | 29 | 48 | 0 | -6 | 26 | 3
Cc1onc(-c2ccccc2Cl)c1C(=O)NCc1cccnc1 | 52* | 102 | · | · | 2 | ·
O=[N+]([O-])c1ccc(N2CCN(c3ccc(Cl)nn3)CC2)c(Cl)c1 | 10 | 103 | 3 | -12 | -11 | 11
SMILES | ERa SRC1 inh | ERa SRC1 pot | HIV Rev-RRE inh | sEH activator | ERb SRC1 inh | sEH inhibitor
C/C(=N\NC(=O)c1cccc(S(=O)(=O)Nc2ccccc2Cl)c1)c1ccc(-n2ccnc2)cc1 | · | · | 1 | -87 | · | 87*
CCOC(=O)C1CCN(C(=O)Nc2ccc3nc(-c4ccco4)c(-c4ccco4)nc3c2)CC1 | 96*[fluorescence artefact?] | 31 | -6 | -44 | 95*[fluorescence artefact?] | 47
O=C(C1=C(O)C(=O)N(c2ncccn2)C1c1cccc(Cl)c1)c1ccco1 (configuration not stated) | 4 | 98 | 36* | 6 | 9 | -4
Cc1cc(C)c(NC(=O)Cn2cc3c(n2)CCCC3)c(C)c1 | 99*[fluorescence artefact?] | 115 | · | · | -10 | ·
O=C1N/C(=C\c2ccc(O)cc2)C(=O)c2ccccc21 | · | · | 69* | 2 | · | -1
N=c1c(C(=O)NCc2ccc(F)cc2)cc2c(=O)n3ccccc3nc2n1Cc1cccnc1 | 71* | 65 | 37* | 5 | 22 | -5
CC(=O)OC1CC(C)(C)N(OC(=O)c2ccc(N)cc2)C(C)(C)C1 | 61* | 54 | 9 | 3 | 20 | 0
NC1CCCCC1N=Cc1c(O)n(CCc2ccc(F)cc2)c(=O)[nH]c1=O (configuration not stated) | 72*[fluorescence artefact?] | 46 | 6 | -12 | 35 | 11
O=C(Cn1ncnn1)OCc1ccccc1Cl | -3 | 122 | 3 | 8 | -13 | -5
CCN(CC)S(=O)(=O)c1ccc(Oc2ccccc2)cc1 | -1 | 97 | 7 | -1 | -7 | 3
COCCSc1ccccc1C(=O)Nc1cc(C)on1 | -36 | 62 | -2 | -7 | 96*[fluorescence artefact?] | 11
Cc1ccc(S(=O)(=O)c2c(COC(=O)c3ccc(Cl)cc3)c(-c3ccccc3)nn2C)cc1 | 4 | 113 | 73* | 9 | 0 | -12
CC(C)Cn1c(N)c(C(=O)CSc2nnnn2-c2ccc(Cl)cc2)c(=O)n(C)c1=O | 25 | 327* | · | · | -2 | ·
CCC(=O)Nc1cccc(NC(C)=O)c1 | 84*[fluorescence artefact?] | 27 | 4 | -10 | 78* | 13
COc1cccc(/C=C2\N=C(SC)SC2=O)c1OC | -2 | 108 | · | · | 2 | ·
CC(C)OCCCn1c(=NC(=O)c2ccncc2)c(C#N)cc2c(=O)n3ccccc3nc21 | 12 | 91 | 31 | 33 | 14 | -36
COc1ccnc(N=CNOCc2cccc(Cl)c2Cl)c1C#N | 10 | 140 | 11 | 9 | -1 | -9
CCOC(=O)Cc1cc(=O)n2[nH]c(-c3ccc(C)cc3)cc2n1 | 73* | 82 | 14 | -1 | 56* | -1
COC(=O)Cn1c2ccc(OC)cc2c2nc3ccccc3nc21 | 5 | 174 | 8 | -2 | -4 | 3
COC(=O)C1Sc2[nH]c(=O)sc2C(c2ccc(Cl)cc2)C1C(=O)OC (configuration not stated) | 12 | 84 | 1 | · | 7 | ·
O=C(NCC(=O)N(Cc1cccs1)C(C(=O)NC1CCCCC1)c1ccco1)c1ccco1 (configuration not stated) | -4 | 101 | 11 | -4 | -8 | 10
COC(=O)c1cc[n+](CC(=O)c2ccccc2)cc1 | · | · | 2 | -8 | · | 10
COc1ccc(NC(=O)CSc2ccc3c4c(cccc24)C(=O)c2ccccc2-3)cc1 | · | · | 125*[fluorescence artefact?] | -24 | · | 24
